pIC50: −log10 of the molar value. Blank lines part the entries; values can stand above or below the compound they belong to. The source made the active and inactive calls. The rule behind the calls is not given here.
How the values were obtained:
[1] = Inhibition of S-nitrosoglutathione reductase expressed in Escherichia coli using GSNO as substrate measured for 3 mins by spectrophotometry
[2] = Plasma clearance in BALB/c mouse at 2 mg/kg, iv; assay type: ADME, organism-based; parameters: dose 2 mg/kg, route intravenous
[3] = Oral bioavailability in BALB/c mouse at 10 mg/kg; assay type: ADME, organism-based; conditions: in vivo
[4] = Toxicity in iv dosed CD-1 mouse administered qd for 4 days measured on day 5; assay type: organism-based; conditions: in vivo
Summary of the method: (§1)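 Read-out was the no observable adverse effect level (NOAEL) in mg/kg/day.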

Mus musculus [5] = experiment: Antiinflammatory activity in C57B1/6 mouse IBD model assessed as inhibition of DSS-induced inflammatory response at 1 mg/kg, iv or po administered for 10 days from 2 days prior to and up to 2 days post DSS-challenge; assay type: functional, organism-based; parameters: dose 1 mg/kg
Summary of the method: (§2)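 Mouse model of DSS-induced IBD. Dosing was oral or IV at 1 and 10 mg/kg/day for 10 days.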

Mus musculus [6] = experiment: Antiinflammatory activity in C57B1/6 mouse IBD model assessed as inhibition of DSS-induced inflammatory response at 10 mg/kg, iv or po administered for 10 days from 2 days prior to and up to 2 days post DSS-challenge; assay type: functional, organism-based; parameters: dose 10 mg/kg; summary of the method: as §2
Mus musculus [7] = experiment: Antiasthmatic activity in C57B1/6 mouse COPD model assessed as inhibition of porcine pancreatic elastase-induced emphysema at 0.1 to 10 mg/kg, po after 7 to 14 days by light microscopy; assay type: functional, organism-based
Mus musculus [8] = experiment: Antiasthmatic activity in ovalbumin-sensitized BALB/c mouse assessed as inhibition of ovalbumin-induced easonophil infiltration into lungs at 0.0005 to 30 mg/kg, iv administered from 30 mins to 72 hrs prior to assesment by light microscopy; assay type: functional, organism-based
Summary of the method: (§3)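 Ovalbumin-induced asthma model in mice, dosed by single IV administration. Read-out was eosinophil infiltration into the lungs.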

Rattus norvegicus = species on record: Rattus norvegicus; experiment: Antihypertensive activity in rat DAHL/S model assessed as reduction in high dietary salt-induced hypertension
Mus musculus [9] = experiment: Antiasthmatic activity in ovalbumin-sensitized BALB/c mouse assessed as inhibition of methacholine-induced bronchoconstriction at 0.0005 to 30 mg/kg, iv administered from 30 mins to 48 hrs prior to assessment by whole body plethysmography
Salmonella typhimurium = experiment: Mutagenic activity in Salmonella Typhimurium; assay type: toxicity, organism-based; conditions: salmonella enterica subsp. enterica serovar typhimurium
Homo sapiens = species on record: Homo sapiens; experiment: Inhibition of human recombinant delta2 opioid receptor at 10 uM by radioligand displacement assay
Summary of the method: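 Off-target screen measuring percent inhibition of receptor radioligand binding, with test compound at 10 μM.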

[10] = target: Voltage-gated inwardly rectifying potassium channel KCNH2 (Homo sapiens, UniProt Q12809); experiment: Inhibition of human ERG
[11] = Toxicity in po dosed CD-1 mouse administered qd for 4 days measured on day 5; assay type: organism-based; conditions: in vivo; summary of the method: as §1
Mus musculus [12] = experiment: Antiasthmatic activity in ovalbumin-sensitized BALB/c mouse assessed as inhibition of methacholine-induced bronchoconstriction at >/= 0.01 mg/kg, iv administered from 30 mins to 48 hrs prior to metacholine-challenge by whole body plethysmography; assay type: functional, organism-based; parameters: dose 0.01 mg/kg
Mus musculus [13] = experiment: Antiasthmatic activity in ovalbumin-sensitized iv dosed BALB/c mouse assessed as inhibition of methacholine-induced bronchoconstriction administered from 30 mins to 48 hrs prior to metacholine-challenge by whole body plethysmography; assay type: functional, organism-based
Mus musculus [14] = experiment: Antiasthmatic activity in ovalbumin-sensitized BALB/c mouse assessed as inhibition of methacholine-induced bronchoconstriction at >/= 0.01 mg/kg, iv administered prior to metacholine-challenge by whole body plethysmography; assay type: functional, organism-based; parameters: dose 0.01 mg/kg; conditions: TDE = time-dependent effect
Mus musculus [15] = experiment: Antiasthmatic activity in ovalbumin-sensitized BALB/c mouse assessed as inhibition of ovalbumin-induced easonophil infiltration in lungs at >/= 0.0005 mg/kg, iv administered from 30 mins to 72 hrs prior to assessment by light microscopy; assay type: functional, organism-based; parameters: dose 0.0005 mg/kg; summary of the method: as §3

Voltage-gated inwardly rectifying potassium channel KCNH2, sequence (Q12809 whole entry): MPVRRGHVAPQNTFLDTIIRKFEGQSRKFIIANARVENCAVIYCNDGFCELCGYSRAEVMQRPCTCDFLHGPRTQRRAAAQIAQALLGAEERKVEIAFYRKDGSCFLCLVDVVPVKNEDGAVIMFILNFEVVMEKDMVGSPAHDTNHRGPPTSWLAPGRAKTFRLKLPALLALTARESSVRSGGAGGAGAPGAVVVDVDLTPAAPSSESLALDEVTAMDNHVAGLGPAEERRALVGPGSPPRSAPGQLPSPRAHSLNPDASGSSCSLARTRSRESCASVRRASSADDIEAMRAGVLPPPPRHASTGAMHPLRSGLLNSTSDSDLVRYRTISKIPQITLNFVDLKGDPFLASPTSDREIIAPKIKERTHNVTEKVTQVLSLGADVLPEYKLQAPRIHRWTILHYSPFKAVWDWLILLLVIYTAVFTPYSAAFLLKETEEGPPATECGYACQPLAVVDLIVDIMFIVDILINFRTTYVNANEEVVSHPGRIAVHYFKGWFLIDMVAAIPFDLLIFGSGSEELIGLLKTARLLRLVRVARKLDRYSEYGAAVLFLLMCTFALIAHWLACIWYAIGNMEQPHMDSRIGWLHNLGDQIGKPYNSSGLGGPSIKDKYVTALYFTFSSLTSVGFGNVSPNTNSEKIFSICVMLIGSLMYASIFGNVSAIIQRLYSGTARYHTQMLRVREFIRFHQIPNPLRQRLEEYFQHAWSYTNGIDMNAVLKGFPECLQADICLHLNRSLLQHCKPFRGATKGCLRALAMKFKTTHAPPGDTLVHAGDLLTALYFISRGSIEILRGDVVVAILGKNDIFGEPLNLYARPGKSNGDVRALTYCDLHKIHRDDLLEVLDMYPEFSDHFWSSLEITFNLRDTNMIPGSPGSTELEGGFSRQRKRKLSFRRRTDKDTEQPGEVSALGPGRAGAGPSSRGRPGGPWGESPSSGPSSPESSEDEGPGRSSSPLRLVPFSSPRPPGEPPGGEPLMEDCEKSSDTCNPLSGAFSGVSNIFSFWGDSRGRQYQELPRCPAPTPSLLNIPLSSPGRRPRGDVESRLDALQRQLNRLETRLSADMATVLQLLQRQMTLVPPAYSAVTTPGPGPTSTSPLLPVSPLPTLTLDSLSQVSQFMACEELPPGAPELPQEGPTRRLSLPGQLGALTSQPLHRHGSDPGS

SMILES: COc1ccc(-c2ccc(CCc3nnn[nH]3)n2-c2ccc(C(N)=O)cc2C)cc1
- pIC50 [1]: 5.82

SMILES: Cc1cc(C(N)=O)ccc1-n1c(CCC(=O)O)ccc1-c1ccc(C#N)cc1
- clearance [2]: 25.5 mL/min/kg
- bioavailability [3]: 16.3%
- pIC50 [1]: 6.25

SMILES: Cc1cc(C(N)=O)ccc1-n1c(Cc2nnn[nH]2)ccc1-c1ccc(Br)cc1
- pIC50 [1]: 6.25

SMILES: Cc1cc(C(N)=O)ccc1-n1c(CCC(=O)O)ccc1-c1ccc(C(N)=O)cc1
- pIC50 [1]: 5.41

SMILES: Cc1cc(C(N)=O)ccc1-n1c(CCC(=O)O)ccc1-c1ccccc1
- clearance [2]: 11.8 mL/min/kg
- bioavailability [3]: 46.8%
- pIC50 [1]: 6.44

SMILES: Oc1ccc(-n2c(CCc3nnn[nH]3)ccc2-c2ccc(Br)cc2)cc1
- pIC50 [1]: 6.35

SMILES: Cc1cc(C(N)=O)ccc1-n1c(CCC(=O)O)ccc1-c1ccc(Cl)cc1NC=O
- pIC50 [1]: 6.24

SMILES: COc1ccc(-c2ccc(CCC(=O)O)n2-c2ccc(C(N)=O)cc2C(F)(F)F)cc1
- pIC50 [1]: 6.35

SMILES: Cc1cc(C(N)=O)ccc1-n1c(CCC(=O)O)ccc1-c1ccc(F)cc1
- pIC50 [1]: 6.30

SMILES: NC(=O)c1ccc(-n2c(CCC(=O)O)ccc2-c2ccccc2)cc1
- clearance [2]: 8.9 mL/min/kg
- bioavailability [3]: 86.5%
- pIC50 [1]: 6.24

SMILES: COc1ccc(-c2ccc(Cc3nnn[nH]3)n2-c2ccc(C(N)=O)cc2C)cc1
- pIC50 [1]: 5.54

SMILES: Oc1ccc(-n2c(Cc3nnn[nH]3)ccc2-c2ccc(Br)cc2)cc1
- pIC50 [1]: 5.36

SMILES: Cc1cc(C(N)=O)ccc1-n1c(CCC(=O)O)ccc1-c1ccc(C(F)(F)F)cc1
- pIC50 [1]: 5.40

SMILES: COc1ccc(-c2ccc(CCC(=O)O)n2-c2ccc(C(N)=O)cc2)cc1
- pIC50 [1]: 6.34

Second part, led by results:

- clearance [2]: 21.4 mL/min/kg
- bioavailability [3]: 18%
- pIC50 [1]: 6.80
SMILES: Cc1cc(C(N)=O)ccc1-n1c(CCC(=O)O)ccc1-c1ccc(Br)cc1
- NOAEL at 96 h [4]: 50 mg/kg
- Activity (Mus musculus [5]): Active
- Activity (Mus musculus [6]): Active
- Activity (Mus musculus [7]): Active
- Activity (Mus musculus [8]): Active
- Activity (Rattus norvegicus): Active
- Activity (Mus musculus [9]): Active

- pIC50 [1]: 6.80
SMILES: Cc1cc(C(N)=O)ccc1-n1c(CCC(=O)O)ccc1-c1ccc(O)cc1

- pIC50 [1]: 6.72
SMILES: Cc1cc(C(N)=O)ccc1-n1c(CCc2nnn[nH]2)ccc1-c1ccc(Br)cc1

- clearance [2]: 20.2 mL/min/kg
- bioavailability [3]: 22.4%
- pIC50 [1]: 7.25
SMILES: COc1cc(Cl)ccc1-c1ccc(CCC(=O)O)n1-c1ccc(C(N)=O)cc1C
- Activity (Mus musculus [5]): Active
- Activity (Mus musculus [6]): Active
- Activity (Mus musculus [7]): Active
- Activity (Mus musculus [8]): Active
- Activity (Rattus norvegicus): Active
- Activity (Mus musculus [9]): Active

- pIC50 [1]: 6.80
SMILES: Cc1cc(C(N)=O)ccc1-n1c(CCC(=O)O)ccc1-c1ccc(Cl)cc1C(N)=O

- pIC50 [1]: 6.96
SMILES: CCCOc1cc(Cl)ccc1-c1ccc(CCC(=O)O)n1-c1ccc(C(N)=O)cc1C

- pIC50 [1]: 6.92
SMILES: Cc1cc(C(N)=O)ccc1-n1c(CCC(=O)O)ccc1-c1ccc(Cl)cc1F

- pIC50 [1]: 6.52
SMILES: Oc1ccc(-n2c(CCc3nnn[nH]3)ccc2-c2ccc(-n3ccnc3)cc2)cc1

- pIC50 [1]: 6.62
SMILES: COc1ccc(-c2ccc(CCC(=O)O)n2-c2ccc(C(N)=O)cc2F)cc1

- clearance [2]: 22.4 mL/min/kg
- bioavailability [3]: 21.8%
- pIC50 [1]: 7.02
SMILES: COc1cc(Br)ccc1-c1ccc(CCC(=O)O)n1-c1ccc(C(N)=O)cc1C

- clearance [2]: 33.4 mL/min/kg
- bioavailability [3]: 2.72%
- pIC50 [1]: 7.26
SMILES: Cc1cc(C(N)=O)ccc1-n1c(CCC(=O)O)ccc1-c1ccc(Cl)cc1O
- Activity (Mus musculus [5]): Active
- Activity (Mus musculus [6]): Active
- Activity (Mus musculus [7]): Active
- Activity (Mus musculus [8]): Active
- Activity (Rattus norvegicus): Active
- Activity (Mus musculus [9]): Active

- inhibition (Homo sapiens): 66%
- pIC50 [1]: 7.70
SMILES: Cc1cc(C(N)=O)ccc1-n1c(CCC(=O)O)ccc1-c1ccc(-n2ccnc2)cc1 [N6022]
- Activity (Salmonella typhimurium): Non-toxic
- INH [10]: > 100 µM
- NOAEL at 96 h [4]: 30 mg/kg
- NOAEL at 96 h [11]: 100 mg/kg
- Activity (Mus musculus [12]): Active
- Activity (Mus musculus [13]): Dose-dependent effect
- Activity (Mus musculus [14]): tde
- Activity (Mus musculus [15]): Active
- Activity (Mus musculus [5]): Active
- Activity (Mus musculus [6]): Active

- pIC50 [1]: 7.74
SMILES: Oc1ccc(-n2c(Cc3nnn[nH]3)ccc2-c2ccc(-n3ccnc3)cc2)cc1

- pIC50 [1]: 6.77
SMILES: CCOc1cc(Cl)ccc1-c1ccc(CCC(=O)O)n1-c1ccc(C(N)=O)cc1C

- pIC50 [1]: 6.46
SMILES: Cc1cc(C(N)=O)ccc1-n1c(CCC(=O)O)ccc1-c1ccc(Cl)cc1N(C)C

- pIC50 [1]: 6.72
SMILES: COc1ccc(-c2ccc(CCC(=O)O)n2-c2ccc(C(N)=O)cc2Cl)cc1

- pIC50 [1]: 6.48
SMILES: Cc1cc(C(N)=O)ccc1-n1c(CCC(=O)O)ccc1-c1ccc(Cl)cc1C(F)(F)F

- clearance [2]: 16 mL/min/kg
- bioavailability [3]: 20.7%
- pIC50 [1]: 6.92
SMILES: Cc1cc(C(N)=O)ccc1-n1c(CCC(=O)O)ccc1-c1ccc(Cl)cc1

- pIC50 [1]: 6.68
SMILES: COc1ccc(-c2ccc(CCC(=O)O)n2-c2ccc(C(N)=O)cc2C)cc1
- NOAEL at 96 h [4]: 50 mg/kg
- Activity (Mus musculus [5]): Active
- Activity (Mus musculus [6]): Active
- Activity (Mus musculus [7]): Active
- Activity (Mus musculus [8]): Active
- Activity (Rattus norvegicus): Active
- Activity (Mus musculus [9]): Active

- pIC50 [1]: 6.70
SMILES: COc1ccc(-c2ccc(CCC(=O)O)n2-c2ccc(C(N)=O)cc2C)c(Cl)c1

- pIC50 [1]: 6.80
SMILES: Cc1cc(C(N)=O)ccc1-n1c(CCC(=O)O)ccc1-c1ccc(Cl)cc1Cl

From ChEMBL document CHEMBL1949493, “Discovery of s-nitrosoglutathione reductase inhibitors: potential agents for the treatment of asthma and other inflammatory diseases” (ACS Med Chem Lett, 2011)
